# According to ChEMBL document CHEMBL1132971, “New azolidinediones as inhibitors of protein tyrosine phosphatase 1B with antihyperglycemic properties” (J Med Chem, 2000):
# Activity calls are given as the source filed them. No cut-off for these calls is given here.
# Columns and labels:
# Mus musculus [1] = assay: Evaluated for their ability to decrease plasma insulin levels in mouse at a dose 100 mg/kg/day. **p indicates <0.01; format: functional
# Summary of the method: (§1)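 Mice dosed orally once daily for 4 days; plasma glucose and insulin measured and expressed as percent change versus a vehicle-treated group (mean ± SE, 4-6 mice/group). NS is generally less than -15% change. Significance is versus vehicle-treated mice.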
# Mus musculus [2] = assay: Evaluated in vivo for their ability to decrease plasma glucose levels in diabetic C57BL/KsJ ob/ob mouse at a dose 100 mg/kg/day.; format: functional; summary of the method: as §1
# [3] = target: T1, Tyrosine-protein phosphatase non-receptor type 1 (Rattus norvegicus) (UniProt P20417); assay: Inhibition of PTPase activity using recombinant r-PTP1B as the enzyme and IR-triphosphopeptide as substrate at 50 uM
# T1 sequence (whole entry): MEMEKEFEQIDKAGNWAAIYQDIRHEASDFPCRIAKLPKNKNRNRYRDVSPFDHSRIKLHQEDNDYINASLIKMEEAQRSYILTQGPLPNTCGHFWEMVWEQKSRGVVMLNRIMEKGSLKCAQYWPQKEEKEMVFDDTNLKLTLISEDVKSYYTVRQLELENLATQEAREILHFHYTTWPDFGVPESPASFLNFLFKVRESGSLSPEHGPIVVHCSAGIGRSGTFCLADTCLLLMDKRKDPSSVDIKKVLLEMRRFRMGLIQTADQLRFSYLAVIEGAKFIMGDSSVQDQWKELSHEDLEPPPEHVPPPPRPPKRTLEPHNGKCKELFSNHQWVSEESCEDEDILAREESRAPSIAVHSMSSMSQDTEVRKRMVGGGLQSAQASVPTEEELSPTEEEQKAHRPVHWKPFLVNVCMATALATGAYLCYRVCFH
# Summary of the method: (§2)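 Rat recombinant PTP1B in 33 mM TRIS-HCl, 2 mM EDTA, 50 mM β-mercaptoethanol, pH 7.4 (about 1000-2000 nmol/min/mg). Preincubated 10 min at 37 °C with or without compound in HEPES buffer pH 7.4. Released phosphate read by malachite green-ammonium molybdate at 650 nm against a phosphate standard. Quadruplicates. IC50 by four-parameter logistic fit.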
# Mus musculus [4] = assay: Evaluated in vivo for their ability to decrease plasma glucose levels in diabetic C57BL/KsJ db/db mouse at a dose 100 mg/kg/day.,*p indicates <0.05; format: functional; summary of the method: as §1
# [5] = target: T2, Tyrosine-protein phosphatase non-receptor type 1 (Mus musculus) (UniProt P35821); assay: In vivo ability to decrease plasma glucose levels in diabetic C57BL/KsJ ob/ob mouse at a dose 100 mg/kg/day; format: functional, organism-based
# T2 sequence (whole entry): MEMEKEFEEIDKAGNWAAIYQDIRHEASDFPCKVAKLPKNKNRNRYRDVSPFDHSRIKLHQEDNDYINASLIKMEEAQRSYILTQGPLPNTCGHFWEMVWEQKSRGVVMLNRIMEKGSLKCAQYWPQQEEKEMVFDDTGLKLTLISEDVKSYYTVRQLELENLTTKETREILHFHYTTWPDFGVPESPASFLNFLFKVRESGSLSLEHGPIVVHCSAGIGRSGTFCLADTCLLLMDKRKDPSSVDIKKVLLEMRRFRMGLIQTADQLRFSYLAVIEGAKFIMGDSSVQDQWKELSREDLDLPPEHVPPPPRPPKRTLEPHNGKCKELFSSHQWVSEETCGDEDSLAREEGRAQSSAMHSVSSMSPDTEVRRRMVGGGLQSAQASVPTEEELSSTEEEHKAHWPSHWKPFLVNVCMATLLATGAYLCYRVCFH
# Summary of the method: (§3)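 Diabetic db/db or ob/ob mice dosed orally once daily for 4 days. Plasma glucose and insulin reported as percent change from a vehicle-treated group. 4-6 mice per group. Significance set at p < 0.05 or p < 0.01 versus vehicle; NS means generally less than -15% change.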
# [6] = target: T1, Tyrosine-protein phosphatase non-receptor type 1 (Rattus norvegicus); assay: Inhibition of PTPase (PTP1B) activity in rat hepatic membrane at 50 uM concentration, using pNPP as the substrate; format: cell membranes; settings: Liver
# Summary of the method: (§4)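 Liver membranes from male Sprague-Dawley rats (100-150 g), about 30 µg protein per well. Preincubated 10 min at 37 °C with compound in 1.25% DMSO in 50 mM HEPES pH 7.4. Then 6.33 mM pNPP for 30 min at 37 °C, stopped with NaOH. p-Nitrophenol read at 410 nm. Run in triplicate. Reported as percent of untreated control.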
# [7] = target: T3, Tyrosine-protein phosphatase non-receptor type 1 (Rattus norvegicus, UniProt P20417); assay: Inhibition of PTPase activity using recombinant r-PTP1B and IR-triphosphopeptide as substrate; ND is no data.; summary of the method: as §2
# T3 sequence (P20417 whole entry): T1 sequence (whole entry)
# [8] = target: T2, Tyrosine-protein phosphatase non-receptor type 1 (Mus musculus); assay: Ability to decrease plasma insulin levels in mouse at a dose 100 mg/kg/day; format: functional, organism-based; summary of the method: as §3
# Mus musculus [9] = assay: Evaluated in vivo for their ability to decrease plasma glucose levels in diabetic C57BL/KsJ ob/ob mouse at a dose 100 mg/kg/day, **p indicates <0.01; format: functional; summary of the method: as §1
# Mus musculus [10] = assay: Evaluated for their ability to decrease plasma insulin levels in mouse at a dose 100 mg/kg/day, **p indicates <0.01; format: functional; summary of the method: as §3
# [11] = target: T3, Tyrosine-protein phosphatase non-receptor type 1; assay: Inhibition of PTPase activity in rat hepatic membrane at a concentration of 50 uM using pNPP as the substrate; format: cell membranes, Liver; summary of the method: as §4
# Mus musculus [12] = assay: Evaluated in vivo for their ability to decrease plasma glucose levels in diabetic C57BL/KsJ db/db mouse at a dose 100 mg/kg/day; NS is non significant; format: functional, organism-based; summary of the method: as §3
# [13] = target: T3, Tyrosine-protein phosphatase non-receptor type 1; assay: Inhibition of PTPase activity using recombinant Protein-tyrosine phosphatase 1B and IR-triphosphopeptide as substrate; ND is no data.
# [14] = target: T1, Tyrosine-protein phosphatase non-receptor type 1 (Rattus norvegicus); assay: Inhibition of Protein-tyrosine phosphatase 1B activity in rat hepatic membrane at a concentration of 50 uM using pNPP as the substrate; format: cell membranes; settings: Liver; summary of the method: as §4
# Mus musculus [15] = assay: Evaluated in vivo for their ability to decrease plasma glucose levels in diabetic C57BL/KsJ db/db mouse at a dose 100 mg/kg/day. *p indicates <0.05; format: functional; summary of the method: as §1
# [16] = target: T1, Tyrosine-protein phosphatase non-receptor type 1 (Rattus norvegicus); assay: Inhibition of PTPase activity using recombinant r-PTP1B as the enzyme and IR-triphosphopeptide as substrate at 10 uM
# Summary of the method: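 Recombinant rat PTP1B (human 321-aa form assayed the same way), activity about 1000-2000 nmol/min/mg, preincubated with compound for 10 min at 37 °C in HEPES pH 7.4. The reaction is started with 50 µM triphosphorylated insulin receptor 1142-1153 dodecapeptide and run 30 min at 37 °C. Released phosphate read by malachite green-molybdate at 650 nm, in quadruplicate. Result is percent inhibition versus control.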
# [17] = target: T3, Tyrosine-protein phosphatase non-receptor type 1; assay: Inhibition of PTPase activity using recombinant r-PTP1B as the enzyme and IR-triphosphopeptide as substrate; summary of the method: as §2
# Mus musculus [18] = assay: Evaluated for their ability to decrease plasma insulin levels in mouse at a dose 100 mg/kg/day; NS=not significant; format: functional, organism-based; summary of the method: as §3
# Mus musculus [19] = assay: Evaluated in vivo for their ability to decrease plasma glucose levels in diabetic C57BL/KsJ db/db mouse at a dose 100 mg/kg/day.([…]); format: functional; summary of the method: as §3
# [20] = target: T1, Tyrosine-protein phosphatase non-receptor type 1 (Rattus norvegicus); assay: IC50 for PTPase activity, recombinant r-PTP1B as the enzyme .
# [21] = target: T4, Tyrosine-protein phosphatase non-receptor type 1 (Homo sapiens, UniProt P18031); assay: Concentration required to inhibit PTPase activity, recombinant Protein Tyrosine Phosphatase 1b as the enzyme; summary of the method: as §2
# T4 sequence (P18031 whole entry): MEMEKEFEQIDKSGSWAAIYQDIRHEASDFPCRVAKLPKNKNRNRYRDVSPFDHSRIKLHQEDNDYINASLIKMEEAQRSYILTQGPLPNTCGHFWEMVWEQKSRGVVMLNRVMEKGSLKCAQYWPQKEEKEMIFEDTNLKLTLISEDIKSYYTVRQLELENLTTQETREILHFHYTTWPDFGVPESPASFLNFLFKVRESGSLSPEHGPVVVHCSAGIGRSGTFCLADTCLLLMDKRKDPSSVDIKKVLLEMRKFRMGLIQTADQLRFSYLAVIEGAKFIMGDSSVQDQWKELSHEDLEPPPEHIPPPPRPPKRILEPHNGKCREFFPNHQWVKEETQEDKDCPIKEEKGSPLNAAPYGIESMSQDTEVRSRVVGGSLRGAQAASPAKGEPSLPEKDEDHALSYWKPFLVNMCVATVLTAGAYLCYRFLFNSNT
# Mus musculus [22] = assay: Evaluated for their ability to decrease plasma insulin levels in mouse at a dose 100 mg/kg/day.([…]); format: functional; summary of the method: as §3
smiles,measurement,setting,value
Cc1oc(-c2ccc(C(F)(F)F)cc2)nc1COc1cccc(/C(=C/Cn2oc(=O)[nH]c2=O)Cc2ccccc2)c1,Decrease,Mus musculus [1],46%
same,Decrease,Mus musculus [2],23%
same,inhibition,[3],0.8%
CCC/C(=C/Cn1oc(=O)[nH]c1=O)c1cccc(OCc2nc(-c3ccc(C(F)(F)F)cc3)oc2C)c1,Decrease,Mus musculus [4],55%
same,Decrease,[5],Not significant
same,inhibition,[6],58%
same,IC50,[7],Not significant
same,Decrease,[8],Not significant
Cc1oc(-c2ccc(C(F)(F)F)cc2)nc1COc1cccc(/C(=C/Cn2oc(=O)[nH]c2=O)c2ccc(F)cc2)c1,Decrease,Mus musculus [9],34%
same,Decrease,Mus musculus [10],38%
same,Inhibition %,[11],28%
same,inhibition,[3],1.2%
C/C(Cn1oc(=O)[nH]c1=O)=C(\C)c1cccc(OCc2nc(-c3ccc(C(F)(F)F)cc3)oc2C)c1,Decrease,Mus musculus [12],inactive
same,Decrease,[5],Not significant
same,IC50,[13],Not significant
same,inhibition,[14],54%
same,Decrease,[8],Not significant
Cc1oc(-c2ccc(C(F)(F)F)cc2)nc1COc1cccc(C2CC2Cn2oc(=O)[nH]c2=O)c1 (stereo not given),Decrease,Mus musculus [15],36%
same,Decrease,[5],Not significant
same,inhibition,[6],51%
same,inhibition,[16],28%
same,Decrease,[8],Not significant
C/C(=C\CC1OC(=O)NC1=O)c1cccc(OCc2nc(-c3ccc(OC(F)(F)F)cc3)oc2C)c1 (stereo not given),Decrease,Mus musculus [15],40%
same,Decrease,[5],Not significant
same,inhibition,[6],27%
same,IC50,[17],46000 nM
same,Decrease,[8],Not significant
CCCCc1oc2ccccc2c1COc1cccc(/C(C)=C/Cn2oc(=O)[nH]c2=O)c1,Inhibition %,[11],33%
same,IC50,[17],2700 nM
CCCCCCCC/C(=C\Cn1oc(=O)[nH]c1=O)c1cccc(OCc2nc(-c3ccc(C(F)(F)F)cc3)oc2C)c1,Decrease,Mus musculus [18],inactive
same,Decrease,Mus musculus [19],43%
same,IC50,[20],400 nM
CCCC/C(=C\Cn1oc(=O)n(CC(=O)O)c1=O)c1cccc(Oc2cc(Cl)cc(Cl)c2)c1,inhibition,[6],63%
same,IC50,[21],1300 nM
Cc1oc(-c2ccc(C(F)(F)F)cc2)nc1COc1cccc(/C(I)=C/Cn2oc(=O)[nH]c2=O)c1,inhibition,[6],51%
same,Decrease,Mus musculus [22],64%
same,Decrease,Mus musculus [19],38%
same,IC50,[20],1800 nM
CCCCCCCC/C(=C/Cn1oc(=O)n(CC(=O)O)c1=O)c1cccc(OCc2nc(-c3ccc(C(F)(F)F)cc3)oc2C)c1,inhibition,[6],57%
same,IC50,[21],160 nM
